Reference: ChEMBL document CHEMBL5303300, “EUbOPEN Chemogenomics Library - Multiplex” (2023)
“And” between values parts separate entries of the source, which are not always exact repeats. Equal values may be shown once.

Legend:
HEK-293T = test: Multiplex assay against HEK293T; format: toxicity, cell-based; details: human, number of replicates 2
Outline: (§1)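 Phenotypes for tubulin, mitochondrial mass and membrane permeability are expressed as per cents of healthy-nucleus cells. Cells were stained live at seeding with Hoechst33342, BioTracker Green Microtubule Cytoskeleton Dye, MitoTracker Red and Annexin V Alexa Fluor 680, then imaged after compound addition on a CQ1 microscope at 37°C and 5% CO2. Machine-learning gating in CellPathfinder separated Hoechst high-intensity objects from normal cells, divided normal cells by nuclear state (healthy, pyknosed, fragmented) and divided pyknosed cells into mitotic or apoptotic.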

Fibroblast = test: Multiplex assay against human fibroblast; format: toxicity, cell-based; details: number of replicates 2; outline: as §1
[1] = 12 h, 1 µM, compound concentration 1 uM
[2] = 12 h, 10 µM, compound concentration 10 uM
[3] = 24 h, 1 µM, compound concentration 1 uM
[4] = 24 h, 10 µM, compound concentration 10 uM
[5] = 48 h, 1 µM, compound concentration 1 uM
[6] = 48 h, 10 µM, compound concentration 10 uM

Compound: CN(C)C/C=C/C(=O)Nc1ccc(C(=O)Nc2cccc(Nc3ncc(Cl)c(-c4c[nH]c5ccccc45)n3)c2)cc1
- Population Apoptotic (%) (HEK-293T; [1]): 42% and 60%
- Population Fragmented Nuclei (%) (HEK-293T; [1]): 2% and 4%
- Population Healthy Nuclei (%) (HEK-293T; [1]): 51% and 52%
- Population Hoechst High Intensity Objects (%) (HEK-293T; [1]): 23% and 21%
- Population Membrane Permeable-Phenotype (%) (HEK-293T; [1]): 9% and 14%
- Population Mitochondria Different-Phenotype (%) (HEK-293T; [1]): 37% and 41%
- Population Mitotic Cells (%) (HEK-293T; [1]): 57% and 40%
- Population Normal (%) (HEK-293T; [1]): 76% and 78%
- Population Pyknosed Nuclei (%) (HEK-293T; [1]): 46% and 43%
- Population Tubulin-Different-Phenotype (%) (HEK-293T; [1]): 89% and 83%
- Total Cell Count (HEK-293T; [1]): 442 and 379
- Population Apoptotic (%) (HEK-293T; [2]): 52% and 73%
- Population Fragmented Nuclei (%) (HEK-293T; [2]): 3% and 2%
- Population Healthy Nuclei (%) (HEK-293T; [2]): 61% and 57%
- Population Hoechst High Intensity Objects (%) (HEK-293T; [2]): 17% and 19%
- Population Membrane Permeable-Phenotype (%) (HEK-293T; [2]): 10% and 5%
- Population Mitochondria Different-Phenotype (%) (HEK-293T; [2]): 26% and 31%
- Population Mitotic Cells (%) (HEK-293T; [2]): 47% and 26%
- Population Normal (%) (HEK-293T; [2]): 82% and 80%
- Population Pyknosed Nuclei (%) (HEK-293T; [2]): 35% and 40%
- Population Tubulin-Different-Phenotype (%) (HEK-293T; [2]): 91% and 95%
- Total Cell Count (HEK-293T; [2]): 459 and 452
- Population Apoptotic (%) (HEK-293T; [3]): 61% and 75%
- Population Fragmented Nuclei (%) (HEK-293T; [3]): 4% and 5%
- Population Healthy Nuclei (%) (HEK-293T; [3]): 43% and 50%
- Population Hoechst High Intensity Objects (%) (HEK-293T; [3]): 24% and 23%
- Population Membrane Permeable-Phenotype (%) (HEK-293T; [3]): 10% and 5%
- Population Mitochondria Different-Phenotype (%) (HEK-293T; [3]): 44% and 45%
- Population Mitotic Cells (%) (HEK-293T; [3]): 38% and 24%
- Population Normal (%) (HEK-293T; [3]): 75% and 76%
- Population Pyknosed Nuclei (%) (HEK-293T; [3]): 51% and 43%
- Population Tubulin-Different-Phenotype (%) (HEK-293T; [3]): 84% and 77%
- Total Cell Count (HEK-293T; [3]): 394 and 349
- Population Apoptotic (%) (HEK-293T; [4]): 67% and 83%
- Population Fragmented Nuclei (%) (HEK-293T; [4]): 6% and 4%
- Population Healthy Nuclei (%) (HEK-293T; [4]): 49% and 46%
- Population Hoechst High Intensity Objects (%) (HEK-293T; [4]): 19% and 20%
- Population Membrane Permeable-Phenotype (%) (HEK-293T; [4]): 9% and 3%
- Population Mitochondria Different-Phenotype (%) (HEK-293T; [4]): 22% and 35%
- Population Mitotic Cells (%) (HEK-293T; [4]): 32% and 16%
- Population Normal (%) (HEK-293T; [4]): 80% and 79%
- Population Pyknosed Nuclei (%) (HEK-293T; [4]): 43% and 48%
- Population Tubulin-Different-Phenotype (%) (HEK-293T; [4]): 87% and 94%
- Total Cell Count (HEK-293T; [4]): 472 and 454
- Population Apoptotic (%) (HEK-293T; [5]): 79% and 73%
- Population Fragmented Nuclei (%) (HEK-293T; [5]): 8% and 7%
- Population Healthy Nuclei (%) (HEK-293T; [5]): 49% and 42%
- Population Hoechst High Intensity Objects (%) (HEK-293T; [5]): 20% and 22%
- Population Membrane Permeable-Phenotype (%) (HEK-293T; [5]): 3% and 7%
- Population Mitochondria Different-Phenotype (%) (HEK-293T; [5]): 43% and 55%
- Population Mitotic Cells (%) (HEK-293T; [5]): 20% and 26%
- Population Normal (%) (HEK-293T; [5]): 79% and 77%
- Population Pyknosed Nuclei (%) (HEK-293T; [5]): 42% and 49%
- Population Tubulin-Different-Phenotype (%) (HEK-293T; [5]): 63% and 74%
- Total Cell Count (HEK-293T; [5]): 354 and 385
- Population Apoptotic (%) (HEK-293T; [6]): 79% and 85%
- Population Fragmented Nuclei (%) (HEK-293T; [6]): 8% and 7%
- Population Healthy Nuclei (%) (HEK-293T; [6]): 36% and 31%
- Population Hoechst High Intensity Objects (%) (HEK-293T; [6]): 21% and 19%
- Population Membrane Permeable-Phenotype (%) (HEK-293T; [6]): 7% and 3%
- Population Mitochondria Different-Phenotype (%) (HEK-293T; [6]): 33% and 41%
- Population Mitotic Cells (%) (HEK-293T; [6]): 20% and 14%
- Population Normal (%) (HEK-293T; [6]): 78% and 80%
- Population Pyknosed Nuclei (%) (HEK-293T; [6]): 54% and 60%
- Population Tubulin-Different-Phenotype (%) (HEK-293T; [6]): 82% and 97%
- Total Cell Count (HEK-293T; [6]): 449 and 445
- Population Apoptotic (%) (Fibroblast; [1]): 47% and 41%
- Population Fragmented Nuclei (%) (Fibroblast; [1]): 6% and 9%
- Population Healthy Nuclei (%) (Fibroblast; [1]): 61% and 63%
- Population Hoechst High Intensity Objects (%) (Fibroblast; [1]): 0%
- Population Membrane Permeable-Phenotype (%) (Fibroblast; [1]): 6%
- Population Mitochondria Different-Phenotype (%) (Fibroblast; [1]): 9% and 8%
- Population Mitotic Cells (%) (Fibroblast; [1]): 52% and 58%
- Population Normal (%) (Fibroblast; [1]): 99%
- Population Pyknosed Nuclei (%) (Fibroblast; [1]): 32% and 26%
- Population Tubulin-Different-Phenotype (%) (Fibroblast; [1]): 29% and 25%
- Total Cell Count (Fibroblast; [1]): 144 and 155
- Population Apoptotic (%) (Fibroblast; [2]): 50% and 66%
- Population Fragmented Nuclei (%) (Fibroblast; [2]): 21% and 12%
- Population Healthy Nuclei (%) (Fibroblast; [2]): 41% and 42%
- Population Hoechst High Intensity Objects (%) (Fibroblast; [2]): 0%
- Population Membrane Permeable-Phenotype (%) (Fibroblast; [2]): 21% and 22%
- Population Mitochondria Different-Phenotype (%) (Fibroblast; [2]): 10% and 4%
- Population Mitotic Cells (%) (Fibroblast; [2]): 50% and 33%
- Population Normal (%) (Fibroblast; [2]): 99%
- Population Pyknosed Nuclei (%) (Fibroblast; [2]): 36% and 44%
- Population Tubulin-Different-Phenotype (%) (Fibroblast; [2]): 77% and 63%
- Total Cell Count (Fibroblast; [2]): 180 and 169
- Population Apoptotic (%) (Fibroblast; [3]): 62% and 51%
- Population Fragmented Nuclei (%) (Fibroblast; [3]): 12% and 10%
- Population Healthy Nuclei (%) (Fibroblast; [3]): 54% and 55%
- Population Hoechst High Intensity Objects (%) (Fibroblast; [3]): 0%
- Population Membrane Permeable-Phenotype (%) (Fibroblast; [3]): 13% and 5%
